# Source: PubChem BioAssay (several laboratories)
# DSG3 Ab inh = blocks pemphigus antibody binding to human desmoglein-3; P32926; DSG3-coupled beads, scFv-anti-DSG3-GFP binding, flow cytometry; hits give low values; binding (percent of control), % at 10 µM; 310,000 compounds, 0.48% hits; AID 588358;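 active means binding more than 3 SD below its plate's average and above zero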;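 further: hits lower antibody fragment binding to DSG3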
# Target sequence (P32926 whole entry, looked up, the tested form may be a part): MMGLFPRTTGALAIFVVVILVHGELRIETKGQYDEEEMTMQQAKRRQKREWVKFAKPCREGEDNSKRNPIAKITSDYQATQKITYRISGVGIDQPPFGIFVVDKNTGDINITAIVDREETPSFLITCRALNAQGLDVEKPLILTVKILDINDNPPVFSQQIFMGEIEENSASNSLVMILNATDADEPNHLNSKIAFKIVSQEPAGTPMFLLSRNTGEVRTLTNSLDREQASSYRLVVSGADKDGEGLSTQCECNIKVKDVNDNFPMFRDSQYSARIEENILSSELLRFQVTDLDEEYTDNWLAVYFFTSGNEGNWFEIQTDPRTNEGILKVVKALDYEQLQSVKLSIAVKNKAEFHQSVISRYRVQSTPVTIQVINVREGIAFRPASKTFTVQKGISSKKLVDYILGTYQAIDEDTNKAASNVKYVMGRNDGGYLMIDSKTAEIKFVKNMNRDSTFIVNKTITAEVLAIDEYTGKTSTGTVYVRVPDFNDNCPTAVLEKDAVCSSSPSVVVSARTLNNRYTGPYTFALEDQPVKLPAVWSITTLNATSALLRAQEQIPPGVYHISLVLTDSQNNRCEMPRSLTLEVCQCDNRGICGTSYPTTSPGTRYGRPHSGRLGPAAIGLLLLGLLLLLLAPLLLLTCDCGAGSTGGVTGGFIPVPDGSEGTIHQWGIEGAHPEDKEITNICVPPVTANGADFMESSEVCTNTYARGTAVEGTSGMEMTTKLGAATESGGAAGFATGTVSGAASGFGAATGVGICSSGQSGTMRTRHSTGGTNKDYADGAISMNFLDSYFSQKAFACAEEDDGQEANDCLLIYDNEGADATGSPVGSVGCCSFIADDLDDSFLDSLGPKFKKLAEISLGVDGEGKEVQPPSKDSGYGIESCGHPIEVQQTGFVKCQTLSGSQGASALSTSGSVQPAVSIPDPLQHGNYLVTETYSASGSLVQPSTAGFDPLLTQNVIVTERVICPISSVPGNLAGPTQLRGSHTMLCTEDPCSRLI
# Efflux pump inh = inhibitors of Candida antifungal efflux pumps expressed in yeast | S. cerevisiae Candida pump triplex, Nile Red efflux | inhibition, % at 10 µM | 330,000 compounds, 0.44% hits | AID 485275;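 active means plate passing quality check with inhibition over a set limit, or well fluorescence over plate mean plus 4 SD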;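 further: Nile Red retained in pooled yeast measured as flow cytometry median fluorescence; 0% = buffer negative control and 100% = Enniatin B positive control; higher means more Nile Red kept so more efflux inhibition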
# Arr AP2 block = inhibitors of human beta-arrestin and AP2 interaction; inhibition, % at 10 µM; FITC-arrestin peptide / GST-AP2 beads, flow cytometry; AP2 beta2 appendage carries R879A mutation; 340,000 compounds, 0.31% hits;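 active means inhibition above a set limit, near 3 SD of compounds lacking own fluorescence, cut at about 54% in these data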;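 further: plate controls were DMSO wells for no effect and 5 µM unlabelled arrestin peptide for full effect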
#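 test system = AP2 appendage R879A on GSH beads | buffer or medium = PBS plus Tween 20 (0.05%) and BSA (0.1%) | incubation = 12 min plus 1 h, RT | detection = bead flow cytometry, FITC channel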
# Neddylation inh = blocks human cullin neddylation | P61081+Q13564 | TR-FRET cullin neddylation, biochemical | inhibition, % at 25 µM | 360,000 compounds, 0.58% hits | AID 651699; in the data active means inhibition above about 36%
# Yeast cmpd fluor = compound fluorescence in yeast efflux pump counter-screen. shares compounds with Efflux pump inh. S. cerevisiae AD/pABC3, flow cytometry. fluorescence ratio to DMSO, % at 10 µM. 1,700 compounds, 4% hits;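 active means fluorescence ratio to DMSO above its plate's cutoff, the plate mean ratio plus 5 SD, cut at about 210% in these data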;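 further: unstained yeast with no Nile Red so the signal is compound autofluorescence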
# CaMdr1 efflux inh = Candida Mdr1 efflux pump inhibition | shares compounds with Efflux pump inh | S. cerevisiae AD/CaMDR1, Nile Red efflux, flow cytometry | inhibition, % at 10 µM | 1,700 compounds, 1% hits; in the data active means inhibition above about 26%;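 further: 0% = DMSO vehicle and 100% = reference inhibitor; higher means more Nile Red retained so more efflux inhibition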
# CaCdr2 efflux inh = Candida Cdr2 efflux pump inhibition | 1,700 compounds, 4% hits | S. cerevisiae AD/CaCDR2, Nile Red retention, flow cytometry | shares compounds with Efflux pump inh | Nile Red retention ratio vs DMSO, % at 10 µM | AID 588520; in the data active means Nile Red retention ratio vs DMSO above about 190%;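 further: higher ratio means more blocking of Cdr2 efflux of the dye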
# Cdr1 pump inh = Candida Cdr1 efflux pump inhibition; S. cerevisiae AD/CaCDR1, Nile Red efflux, flow cytometry; 1,700 compounds, 1% hits; inhibition, % at 10 µM; shares compounds with Efflux pump inh; AID 588522;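 active means inhibition above the screen-wide mean plus twice its standard deviation, cut at about 32% in these data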
# Numbers without * were called inactive; · = no result shown; + = active, no number. Shown are actives, neighbours in structure and some others; about 1.7% of the full set was active somewhere.
SMILES,DSG3 Ab inh,Efflux pump inh,Arr AP2 block,Neddylation inh,Yeast cmpd fluor,CaMdr1 efflux inh,CaCdr2 efflux inh,Cdr1 pump inh
CCNc1nc(SC(C)C(=O)Nc2ccccc2)nc(N(C)C)n1 (centres undefined),114.5,0.2,4.9,-1.4,·,·,·,·
CCC(=O)c1cc2c(C)cc(=O)oc2c(C)c1OC(C)=O,99.6,-0.1,22.5,22.7,·,·,·,·
CCOc1ccc(C(=O)Nc2cccc(-c3cc4ccccc4oc3=O)c2)cc1[N+](=O)[O-],92.9,1.0*,17.0,6.5,107.2,-0.1,100.7,-0.1
COc1ccc(NC(=O)c2cc(-c3ccco3)on2)c(OC)c1,105.3,-0.1,0.2,37.6,·,·,·,·
Cc1cc(O)c(C(C)C)cc1C1(c2cc(C(C)C)c(O)cc2C)OC(=O)c2ccccc21,103.9,1.2*,-6.2,5.8,116.8,-0.1,109.4,0.0
CCN1/C(=C/c2ccc3cccc(C)c3[n+]2CC)Sc2ccccc21,183.6,2.4*,12.7,-452.1,+,5.5,137.9,1.1
Cc1nn(-c2ccc([N+](=O)[O-])cc2)c2c1C(c1ccc(OC(F)F)cc1)N1C(=N2)C(=O)Nc2ccccc21 (centres undefined),98.5,1.6*,6.0,4.9,115.9,0.6,133.0,0.2
O=C(CSc1ccc(C(F)(F)F)cc1[N+](=O)[O-])Nc1ccc2ccccc2c1,103.6,0.3,-3.2,6.8,·,·,·,·
CCN1CCN(CC(=O)Nc2c(OC)cccc2OC)CC1,99.3,0.0,1.0,0.0,·,·,·,·
CC1CCCCN1C(=O)CCn1c(=O)oc2ccccc21 (centres undefined),104.2,0.2,-1.8,0.0,·,·,·,·
COc1cc(OC)cc(C(=O)NCC(=O)OCC(=O)NCc2ccco2)c1,89.1,-0.3,0.4,-2.7,·,·,·,·
CC(C)C(=O)NS(=O)(=O)c1ccc(N)cc1,110.3,-0.2,15.5,3.9,·,·,·,·
COc1ccnc2c1c(=O)n(Cc1ccc(F)cc1)c(=O)n2C,103.4,0.0,-6.7,-68.0,·,·,·,·
Cc1ccc2c(c1)C(=O)N1[C@H]3c4cc(C)ccc4OC[C@@H]3[C@H](c3ccccc3)[C@]1(C)C(=O)N2,99.4,0.0,·,-178.3,·,·,·,·
C/C(=N\NC(=O)c1nnn(-c2nonc2N)c1CN(C)c1ccccc1)c1ccccc1O,106.2,-0.1,-48.7,·,·,·,·,·
O=C(/C=C/c1ccccc1)NC(=S)Nc1ccccc1,98.9,-0.1,5.6,-2.2,·,·,·,·
O=C(c1cnn2c(C(F)(F)F)cc(-c3ccco3)nc12)N1CCCCCC1,·,0.0,12.9,34.4,·,·,·,·
O=C(Cc1ccc(F)cc1)OCC(=O)N1CCN(S(=O)(=O)c2ccc(Cl)cc2)CC1,103.7,0.5*,30.4,10.3,105.0,-0.2,95.1,-0.1
Cc1cc(C(=O)N2CCCC(N3CCN(c4ccccc4C)CC3)C2)no1 (centres undefined),104.2,·,·,0.2,·,·,·,·
Cc1c(C(=O)OCC(=O)NCCN2C(=O)CSC2=O)cccc1[N+](=O)[O-],103.7,-0.1,26.1,-6.1,·,·,·,·
Cc1cc(C)c(OCC(=O)Nc2ccccc2N2CCOCC2)c(C)c1,86.3,10.6*,9.1,1.6,86.5,-0.2,110.3,0.1
Cc1ccc(S(=O)(=O)Nc2ccc(O)c(Sc3ncn[nH]3)c2)cc1,85.8,2.0*,0.8,-6.8,105.0,-0.4,95.1,0.1
CC(=O)N1CCN(c2ccc(NC(=O)c3ccc(F)cc3)cc2)CC1,91.0,0.3,32.9,0.3,·,·,·,·
Cc1cc(F)ccc1S(=O)(=O)Nc1ccc(O)c(Sc2ncn[nH]2)c1,93.4,0.0,-20.8,-0.3,104.5,-0.1,100.1,0.1
C/C(=N\NC(=O)CSCc1ccccc1Br)c1cccc([N+](=O)[O-])c1,112.0,6.5*,2.1,-5.5,100.3,-0.2,96.3,0.0
SMILES,DSG3 Ab inh,Efflux pump inh,Arr AP2 block,Neddylation inh,Yeast cmpd fluor,CaMdr1 efflux inh,CaCdr2 efflux inh,Cdr1 pump inh
Cc1ccnc(SC2CC(=O)N(c3ccc(Br)cc3)C2=O)n1 (centres undefined),97.0,1.1*,19.6,8.7,83.3,0.0,82.7,-0.1
C[C@@]12C(=O)Nc3ccc(F)cc3C(=O)N1[C@H]1c3cc(Cl)ccc3OC[C@@H]1[C@@H]2c1ccccc1,99.7,-0.1,17.5,-304.1,128.1,0.0,126.7,0.2
CC(C(=O)NC1CCCCC1)N1C(=O)C2C3C=CC(C3)C2C1=O (centres undefined),·,0.2,-5.5,-1.1,·,·,·,·
O=C(CNC(=O)C1COc2ccccc2O1)N/N=C/c1ccc(O)cc1O (centres undefined),95.4,0.0,15.4,21.5,·,·,·,·
COC(=O)c1ccc(CNC(=O)COC(=O)CCC2CCCC2)cc1,102.1,16.6*,40.3,-4.6,114.6,-0.1,114.4,0.2
CCN1/C(=C/c2ccc3cc(C)cc(C)c3[n+]2CC)Sc2cc(C)ccc21,121.2,·,-54.6,-306.0,·,·,·,·
O=C(c1ccc2c(c1)OCO2)N1CCC2(CC1)Oc1ccc(F)cc1C(=O)C21CC(c2ccc(Cl)cc2)=NO1 (centres undefined),99.7,23.3*,36.1,3.2,106.7,26.1*,110.3,0.6
Cc1cccc(C(=O)N2CCC(=O)N(C(COCc3cccc(C(F)(F)F)c3)Cc3ccccc3)CC2)c1 (centres undefined),98.4,1.0*,22.2,-8.2,101.4,-0.1,97.7,0.0
CCOC(=O)N1CCN(C(=O)CCCn2nnnc2CN2CCC(C)CC2)CC1,104.9,0.0,4.1,0.5,·,·,·,·
COc1ccc(NC(=S)Nc2ccccc2)c(OC)c1,109.1,1.1*,15.2,6.3,106.7,-0.4,103.6,0.0
COc1ccc(OCC(=O)Nc2nccs2)cc1,116.8,0.0,-38.3,8.4,·,·,·,·
O=C1c2cccc3c([N+](=O)[O-])ccc(c23)C(=O)N1c1ccccn1,90.1,0.7*,20.9,30.2,149.4,0.8,138.9,0.7
COC(=O)C(C)N(C(=O)c1ccc(C(=O)c2ccccc2)cc1)c1c(C)cccc1C (centres undefined),102.2,0.1,0.1,-64.5,·,·,·,·
O=C(NOCc1ccccc1)c1coc(-c2ccccc2)n1,105.7,1.4*,4.5,-4.7,92.1,0.0,96.3,0.0
